Experimental data from different studies.
Target: Serine/threonine-protein kinase RIO3 (RIOK3, Homo sapiens, UniProt O14730)
One construct used (O14730 1-519): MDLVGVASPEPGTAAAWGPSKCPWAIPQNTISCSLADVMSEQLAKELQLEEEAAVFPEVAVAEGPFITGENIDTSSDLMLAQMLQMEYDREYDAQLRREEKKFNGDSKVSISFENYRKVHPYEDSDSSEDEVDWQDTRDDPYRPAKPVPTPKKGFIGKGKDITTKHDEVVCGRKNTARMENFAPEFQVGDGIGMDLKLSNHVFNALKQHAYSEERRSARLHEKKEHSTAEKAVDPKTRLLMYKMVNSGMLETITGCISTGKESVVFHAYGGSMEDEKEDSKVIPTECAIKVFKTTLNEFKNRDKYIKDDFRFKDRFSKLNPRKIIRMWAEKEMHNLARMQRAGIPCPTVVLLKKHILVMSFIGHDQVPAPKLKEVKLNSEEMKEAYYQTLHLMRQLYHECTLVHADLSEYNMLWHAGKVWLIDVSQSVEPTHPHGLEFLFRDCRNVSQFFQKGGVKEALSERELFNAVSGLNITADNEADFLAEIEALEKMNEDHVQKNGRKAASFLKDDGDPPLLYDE

SMILES	effect on	technique	concentration	remaining binding
CN(c1nccc(-c2cnn3ncccc23)n1)C1CC1	binding	–	1 µM	100%
c1cncc(-c2cccc(Nc3nccc(NC4CCCCC4)n3)c2)c1	binding	competition with immobilised ligand	10 µM	80%
O=C1NC(c2ccccn2)Sc2ccccc21 (stereo not shown)	cell-free assay	competition with immobilised ligand	1 µM	91%
FC(F)(F)Oc1cccc(-c2cnc3ccc(-c4ccncc4)nn23)c1	binding	competition with immobilised ligand	5 µM	16%
COc1ccc2c(O[C@@H]3C[C@H]4C(=O)N[C@]5(C(=O)O)CC5/C=C\CCCCC[C@H](NC(=O)OC5CCCC5)C(=O)N4C3)cc(-c3csc(NC(=O)C(C)C)n3)nc2c1C (stereo partly shown)	cell-free assay	competition with immobilised ligand	1 µM	100%
COc1ncc2cc3ccccc3nc2c1C#N	cell-free assay	competition with immobilised ligand	5 µM	97%
COc1cc(-c2cn(C3CCc4ccccc4N(CC(F)(F)F)C3=O)nn2)ccc1-n1ccc(C)n1 (stereo not shown)	cell-free assay	competition with immobilised ligand	1 µM	100%
F[C@@H]1CCN(c2nccc(-c3cnn4ncccc34)n2)C1	binding	–	1 µM	85%
O=C(NCC1CCOCC1)c1n[nH]cc1NC(=O)c1c(F)cccc1F	binding	competition with immobilised ligand	1 µM	84%
CC1CCCN1c1nccc(-c2cnn3ncccc23)n1 (stereo not shown)	binding	–	1 µM	100%
COc1cnc(Nc2cccc(S(N)(=O)=O)c2)nc1N1CCN(c2ccccc2)CC1	binding	competition with immobilised ligand	1 µM	91%
C[C@H]1CCN(c2nccc(-c3cnn4ncccc34)n2)C1	binding	–	1 µM	100%
CCN1CCN(Cc2ccc(C(=O)Nc3ccc(C)c(Oc4ccc5c(c4)CC(=O)N5)c3)cc2C(F)(F)F)CC1	binding	competition with immobilised ligand	1 µM	100%
CN(C)c1ncc(F)c(-c2cnn3ncccc23)n1	binding	–	1 µM	100%
O=C(N1CCS(=O)(=O)CC1)N1C[C@H](c2ccc(OC(F)(F)F)cc2)C[C@H](c2nc(C3CC3)no2)C1	cell-free assay	competition with immobilised ligand	1 µM	85%
O=C(c1ccc(Nc2nccc(-c3cc4ccccc4s3)n2)cc1)N1CCC(N2CCCC2)CC1	binding	competition with immobilised ligand	1 µM	0.9%
CCCOc1ccc([C@@H]2[C@@H](C(=O)O)[C@H](c3ccc4c(c3)OCO4)CN2CC(=O)Nc2c(CC)cccc2CC)cc1	cell-free assay	competition with immobilised ligand	1 µM	100%
O=C(NCCCN1CCOCC1)c1ccc(Nc2ncc(Cl)c(-c3ccc(Cl)s3)n2)cc1	binding	competition with immobilised ligand	1 µM	0.4%
CC(C)(O)c1cncc(-c2nc3ccc(F)cc3n2C2CC2)c1	cell-free assay	competition with immobilised ligand	1 µM	100%
N[C@@H]1CCN(c2nccc(-c3cnn4ncccc34)n2)C1	binding	–	1 µM	100%
CO[C@@H](C)c1c(Nc2ccc([C@@H](N(C)C(=O)C3CCS(=O)(=O)CC3)C(F)(F)F)cc2)cnc2cc(Cl)nn12	cell-free assay	competition with immobilised ligand	1 µM	90%
Cc1cnc(Nc2ccc(C(=O)N3CCC(N4CCCC4)CC3)cc2)nc1-c1cc2ccccc2s1	binding	competition with immobilised ligand	1 µM	0.3%
